In paper PMC10694180 (Heliyon, 2023):
“Also recorded” adds a separate entry of the source. Read-outs that look alike come from different tables or passages of the source.

Legend:
[1] = system: hypoxia induced ID8 mouse ovarian epithelial cell line; test: MTT assay, hypoxia induced ovarian cancer cell line ID8; type: cell-based; conditions: for inhibition of cell proliferation: ID8 cells, 50 μM concentration; for IC50: 72 h
Procedure, shortened: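 Hypoxia-induced mouse ID8 ovarian epithelial cells were seeded in 96-well plates and exposed to test compound or control. MTT was added 72 h after drug addition, and the resuspended formazan was read by absorbance. Growth inhibition (%) = [1 − (A/B)] × 100, where A is treated wells and B is control wells; n = 3.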

[2] = biological target: Hypoxia-inducible factor 1-alpha (HIF-1α) (Mus musculus, UniProt Q61221); test: Quantitative HIF-1α inhibitory assay; type: cell-based; conditions: ELISA, cell extracts, 50 μM concentration (Fig. 3)
Sequence of Hypoxia-inducible factor 1-alpha (HIF-1α) (Q61221 whole entry): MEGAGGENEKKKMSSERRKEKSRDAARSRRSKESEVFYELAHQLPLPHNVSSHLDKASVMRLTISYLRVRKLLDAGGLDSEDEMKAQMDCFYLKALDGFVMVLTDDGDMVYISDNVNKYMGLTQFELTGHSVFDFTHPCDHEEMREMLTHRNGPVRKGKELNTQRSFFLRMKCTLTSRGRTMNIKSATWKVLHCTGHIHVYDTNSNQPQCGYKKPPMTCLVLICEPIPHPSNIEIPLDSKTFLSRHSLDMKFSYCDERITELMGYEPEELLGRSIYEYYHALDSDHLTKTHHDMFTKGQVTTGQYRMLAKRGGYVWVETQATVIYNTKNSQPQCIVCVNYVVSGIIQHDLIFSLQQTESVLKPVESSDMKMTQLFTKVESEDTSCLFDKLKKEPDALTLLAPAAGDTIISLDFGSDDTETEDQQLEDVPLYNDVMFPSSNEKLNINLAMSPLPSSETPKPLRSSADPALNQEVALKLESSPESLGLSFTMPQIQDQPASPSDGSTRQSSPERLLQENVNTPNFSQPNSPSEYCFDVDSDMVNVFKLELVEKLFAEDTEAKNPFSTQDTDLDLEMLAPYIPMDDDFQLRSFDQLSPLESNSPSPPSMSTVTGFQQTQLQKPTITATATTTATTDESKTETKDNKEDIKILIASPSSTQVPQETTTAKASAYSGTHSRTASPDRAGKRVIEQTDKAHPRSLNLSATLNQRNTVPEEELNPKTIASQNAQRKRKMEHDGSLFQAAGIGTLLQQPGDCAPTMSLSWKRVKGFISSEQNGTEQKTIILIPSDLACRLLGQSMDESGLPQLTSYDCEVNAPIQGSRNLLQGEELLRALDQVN
Procedure, shortened: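 Mouse HIF-1α quantified with a simple-step ELISA kit run per the manufacturer. Cell lysate concentrates from fresh material were added to wells coated with double-stranded DNA carrying HIF-1α-binding HREs. Bound HIF-1α was detected with a primary mouse anti-HIF-1α antibody and a labelled secondary anti-mouse antibody, and absorbance was read at 450 nm.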

[3] = Solubility data of synthesized compounds; type: physicochemical; conditions: solvents: DMSO, ethanol, ethanolic water
[4] = read-out: IC50 (μM), viability of Ovarian cancer cell lines ID8, hypoxia induced ID8, MTT, n = 3
[5] = Mus musculus, Epithelial cell, read-out: IC50 (μM), viability of Ovarian cancer cell lines ID8, hypoxia induced ID8, MTT, 72 h, n = 3

**Q.** With `N.N.[Cl][Pt][Cl]` [Cisplatin, reference compound] as the compound, how does the “inhibition of cell proliferation” value [1] read?
**A.** Its value is 60%.

**Q.** And the IC50 [1, 4]?
**A.** The IC50 was 8.5 ± 0.23 µM.

**Q.** What about the IC50 ([1]; read-out: IC50 (μM), viability of Ovarian cancer cell lines ID8, hypoxia induced ID8, MTT, n = 3, listed as cisplatin) of the same compound?
**A.** Its IC50 is 8.5 µM.

**Q.** For `O=C(CN1CCOCC1)N1CCOCC1` [Compound 1a, 1,2-di (morpholin-4-yl) ethanone], which IC50 [1, 5] is on record?
**A.** Its IC50 is 23.9 ± 0.61 µM.

**Q.** For `O=C(CN1CCCC1)N1CCOCC1` [Compound 1b, 1-(morpholin-4-yl)-2-(pyrrolidin-1-yl) ethanone], which IC50 [1, 5] is on record?
**A.** The IC50 was 14.8 ± 0.7 µM.

**Q.** With `O=C(CNc1ccccn1)N1CCOCC1` [Compound 1c, 1-(morpholin-4-yl)-2-(pyridin-2-ylamino) ethanone] as the compound, how does the IC50 [1, 5] read?
**A.** The IC50 was 15.7 ± 0.64 µM.

**Q.** And the “inhibition of HIF-1α” value [2]?
**A.** The value was “significant inhibitory effects; also recorded: optimal activity; also recorded: promising activities”.

**Q.** Which IC50 [1, 5] does the source give for `COc1cccc(NCC(=O)N2CCOCC2)c1` [Compound 1d, 2-[(3-methoxyphenyl)amino]-1-(morpholin-4-yl) ethanone] here?
**A.** Its IC50 is 25.3 ± 0.82 µM.

**Q.** What about the “inhibition of HIF-1α” value [2] of the same compound?
**A.** The value was “lesser inhibition”.

**Q.** For `COc1ccc(NCC(=O)N2CCOCC2)cc1` [Compound 1e, 2-[(4-methoxyphenyl)amino]-1-(morpholin-4-yl)ethanone], which IC50 [1, 5] is on record?
**A.** The IC50 was 26.4 ± 0.72 µM.

**Q.** With `COc1ccccc1NCC(=O)N1CCOCC1` [Compound 1f, 2-[(2-methoxyphenyl)amino]-1-(morpholin-4-yl) ethanone] as the compound, how does the IC50 [1, 5] read?
**A.** Its IC50 is 158.4 ± 0.66 µM.

**Q.** For `O=C(COc1ccccc1)N1CCOCC1` [Compound 1g, 1-(morpholin-4-yl)-2-phenoxyethanone], which IC50 [1, 5] is on record?
**A.** Its IC50 is 146.1 ± 0.56 µM.

**Q.** And the solubility [3]?
**A.** The solubility was “only soluble in DMSO”.

**Q.** Which “inhibition of cell proliferation” value [1] does the source give for `O=C(CNc1ccc(F)cc1)N1CCOCC1` [Compound 1h, 2-[(4-fluorophenyl)amino]-1-(morpholin-4-yl) ethanone] here?
**A.** The value was “maximum inhibition”.

**Q.** And the IC50 [1, 5]?
**A.** Its IC50 is 9.4 µM.

**Q.** And the IC50 [1, 4]?
**A.** The IC50 was 9.41 ± 0.73 µM.

**Q.** What about the “inhibition of HIF-1α” value [2] of the same compound?
**A.** The value was “significant inhibitory effects; also recorded: optimal activity; also recorded: good inhibition”.

**Q.** What does the source list for `Cc1ccc(C(C)C)c(OCC(=O)N2CCOCC2)c1` [Compound 1i, 2-[5-methyl-2-(propan-2-yl)phenoxy]-1-(morpholin-4-yl) ethanone]?
**A.** inhibition of cell proliferation [1]: maximum inhibition; IC50 [1, 5]: 11.2 ± 0.22 µM; inhibition of HIF-1α [2]: significant inhibitory effects; also recorded: optimal activity; also recorded: good inhibition

**Q.** With `O=C(CNCc1ccc(Cl)cc1)N1CCOCC1` [Compound 1j, 2-[(4-chlorobenzyl)amino]-1-(morpholin-4-yl) ethanone] as the compound, how does the IC50 [1, 5] read?
**A.** Its IC50 is 21.49 ± 0.11 µM.

**Q.** And the solubility [3]?
**A.** The solubility was “only soluble in DMSO”.

**Q.** Which IC50 [1, 5] does the source give for `O=C(CNCc1ccc(F)cc1)N1CCOCC1` [Compound 1k, 2-[(4-fluorobenzyl)amino]-1-(morpholin-4-yl) ethanone] here?
**A.** The IC50 was 64.2 ± 0.88 µM.

**Q.** Which results are given for `O=C(CNc1nnc(-c2ccccc2)o1)N1CCOCC1` [Compound 1l, 1-(morpholin-4-yl)-2-[(5-phenyl-1,3,4-oxadiazol-2-yl)amino] ethanone]?
**A.** IC50 [1, 5]: 15.6 µM; inhibition at 50 µM ([1]; Mus musculus, ID8, read-out: inhibition of cell proliferation): 60%; IC50 [1, 4]: 15.6 ± 0.77 µM

**Q.** For `O=C(CSc1nc2ccccc2s1)N1CCOCC1` [Compound 1m, 2-(1,3-benzothiazol-2-ylsulfanyl)-1-(morpholin-4-yl) ethanone], which IC50 [1, 5] is on record?
**A.** Its IC50 is 32.4 ± 0.67 µM.

**Q.** Which results are given for `O=C(CNCc1ccccc1)N1CCOCC1` [Compound 1n, 2-(benzylamino)-1-(morpholin-4-yl) ethanone]?
**A.** IC50 [1, 5]: 47.9 ± 0.75 µM; solubility [3]: only soluble in DMSO
